Source: ChEMBL document CHEMBL1154181 (J Med Chem, 2009)

Each compound was assayed on Mus musculus (assay: Antinociceptive activity against thermal nociception in po dosed CD1 mouse assessed as increase in latency period to elicit jumping or hind paw licking measured after 15 to 90 mins postdose by hot plate method).
Assay type: functional
`CN1CC[C@]23c4c5ccc(O)c4O[C@H]2[C@@H](O)C=C[C@H]3[C@H]1C5` [MORPHINE] was tested, and the ED50 was 6.9 mg/kg.

The compounds below were run on Mus musculus (assay: Antinociceptive activity against radiant heat-induced nociception in po dosed CD1 mouse assessed as increase in tail withdrawal latency measured after 15 to 120 mins postdose by tail flick test).
Assay type: functional
Method in brief: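 Male CD-1 mice, 25–30 g; oral dosing. Radiant heat focused 3–4 cm from tail tip of hand-restrained mice; tail withdrawal latency recorded, cutoff 15 s at 15 V. Baseline = mean of three readings 15 min apart; latency at 15–120 min.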
Work on `CN1CC[C@]23c4c5ccc(O)c4O[C@H]2[C@@H](O)C=C[C@H]3[C@H]1C5` [MORPHINE] yielded an ED50 of 3.5 mg/kg.

Each compound was assayed on Mus musculus (assay: Antinociceptive activity against radiant heat-induced nociception in icv dosed CD1 mouse assessed as increase in tail withdrawal latency measured after 15 to 120 mins postdose by tail flick test).
Assay type: functional
Method in brief: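 Male CD-1 mice anesthetized with ketamine-xylazine (80 + 10 mg/kg ip). Dosed into the right lateral ventricle (+2 mm ML, −0.3 mm AP to bregma, 2 mm depth). Tail flick with radiant heat, cut-off 15 s. Latency read at 15–120 min as %MPE.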
`Cc1ccc(N2CCN(CCn3nc(C)c(-c4ccn[nH]4)c(N)c3=O)CC2)cc1` gave an ED50 of 16.9 µg.
For `C=Cc1c(C)nn(CCCN2CCN(c3ccc(Cl)cc3)CC2)c(=O)c1N`, the ED50 was 15.4 µg.
For `C=Cc1c(C)nn(CCCN2CCN(c3cccc(OC)c3)CC2)c(=O)c1N`, the ED50 was 72.6 µg.
With `Cc1ccc(N2CCN(CCCn3nc(C)cc(N)c3=O)CC2)cc1` the ED50 was 4.9 µg.
For `Cc1ccc(N2CCN(CCn3nc(-c4ccccc4)c(-c4csc(C)n4)c(N)c3=O)CC2)cc1`, the ED50 was 25.1 µg.
`C=Cc1c(C)nn(C)c(=O)c1NCCN1CCN(c2ccc(C)cc2)CC1` gave an ED50 of 24.1 µg.
`C=Cc1c(C)nn(CCCN2CCN(C)CC2)c(=O)c1N` was tested, and the ED50 was 8.7 µg.
`Cc1ccc(N2CCN(CCCn3nc(-c4ccccc4)c(-c4csc(C)n4)c(N)c3=O)CC2)cc1` showed an ED50 of 48.3 µg.
For `CN1CC[C@]23c4c5ccc(O)c4O[C@H]2[C@@H](O)C=C[C@H]3[C@H]1C5` [MORPHINE], the ED50 was 1.1 µg.
In the case of `C=Cc1c(C)nn(CCCN2CCN(c3ccc(OC)cc3)CC2)c(=O)c1N`, the ED50 is reported as 12.6 µg.
`C=Cc1sc(=O)n(CCCN2CCN(c3ccc(C)cc3)CC2)c1C` was tested, and the ED50 was 5.1 µg.
`C=Cc1c(C)nn(CCCN2CCN(c3cccc(Cl)c3)CC2)c(=O)c1N` was tested, and the ED50 was 23.7 µg.
In the case of `C=Cc1c(C)nn(CCN2CCN(c3ccc(OC)cc3)CC2)c(=O)c1N`, the ED50 is reported as 11.9 µg.
For `C=Cc1cnn(CCCN2CCN(c3ccc(C)cc3)CC2)c(=O)c1N`, the ED50 was 25.1 µg.
In the case of `C=Cc1c(C)nn(CCCN2CCC(C)CC2)c(=O)c1N`, the ED50 is reported as 26.4 µg.
With `C=Cc1c(C)nn(CCCN2CCN(c3cccc(C)c3)CC2)c(=O)c1N` the ED50 was 51.55 µg.
Work on `Cc1ccc(N2CCN(CCCn3nc(C)ccc3=O)CC2)cc1` yielded an ED50 of 13.8 µg.
Compound `C=Cc1c(C)nn(CCN2CCN(c3ccc(C)cc3)CC2)c(=O)c1N` has an ED50 of 26.1 µg.
`Cc1ccc(N2CCN(CCCn3cc(-c4ccncc4)cc(N)c3=O)CC2)cc1` gave an ED50 of 7.6 µg.
